The text below walks through data of ChEMBL document CHEMBL3593155, “Synthesis and evaluation of N-analogs of 1,2-diarylethane as Helicobacter pylori urease inhibitors” (Bioorg Med Chem, 2015).

Molecules are shown by their SMILES.

The target of assay [1] is T1, Urease subunit alpha/Urease subunit beta (Helicobacter pylori (strain ATCC 700392 / 26695) (Campylobacterpylori), UniProt P69996). Kind of assay: Inhibition of urease isolated from Helicobacter pylori ATCC 43504 assessed as ammonia production incubated for 1.5 hrs prior to testing by indophenol method. In outline: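 Washed cells were sonicated in water with protease inhibitors, and the supernatant was desalted on Sephadex G-25. This crude urease, mixed with an equal volume of glycerol, was pre-incubated with test compound for 1.5 h at room temperature.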

Assay [2] has as its target T1, Urease subunit alpha/Urease subunit beta. Kind of assay: Inhibition of urease in Helicobacter pylori ATCC 43504 assessed as ammonia production incubated for 1.5 hrs prior to testing by indophenol method. In outline:
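Washed cells were sonicated 60 s in water with protease inhibitors. The supernatant was desalted on Sephadex G-25 and stored with equal-volume glycerol at 4 °C. Enzyme was preincubated with compound 1.5 h at room temperature.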

Assay [3] addresses T2, Urease subunit alpha/Urease subunit beta (Helicobacter pylori (strain ATCC 700392 / 26695) (Campylobacterpylori)) (UniProt P69996+P14916). Kind of assay: Potency index, ratio of AHA IC50 to compound IC50 for urease in Helicobacter pylori ATCC 43504.
Assay [4] has as its target T2, Urease subunit alpha/Urease subunit beta (Helicobacter pylori (strain ATCC 700392 / 26695) (Campylobacterpylori)). Kind of assay: Potency index, ratio of AHA IC50 to compound IC50 for urease isolated from Helicobacter pylori ATCC 4350. As to conditions: Helicobacter pylori ATCC 43504.

T1 sequence (P69996 whole entry): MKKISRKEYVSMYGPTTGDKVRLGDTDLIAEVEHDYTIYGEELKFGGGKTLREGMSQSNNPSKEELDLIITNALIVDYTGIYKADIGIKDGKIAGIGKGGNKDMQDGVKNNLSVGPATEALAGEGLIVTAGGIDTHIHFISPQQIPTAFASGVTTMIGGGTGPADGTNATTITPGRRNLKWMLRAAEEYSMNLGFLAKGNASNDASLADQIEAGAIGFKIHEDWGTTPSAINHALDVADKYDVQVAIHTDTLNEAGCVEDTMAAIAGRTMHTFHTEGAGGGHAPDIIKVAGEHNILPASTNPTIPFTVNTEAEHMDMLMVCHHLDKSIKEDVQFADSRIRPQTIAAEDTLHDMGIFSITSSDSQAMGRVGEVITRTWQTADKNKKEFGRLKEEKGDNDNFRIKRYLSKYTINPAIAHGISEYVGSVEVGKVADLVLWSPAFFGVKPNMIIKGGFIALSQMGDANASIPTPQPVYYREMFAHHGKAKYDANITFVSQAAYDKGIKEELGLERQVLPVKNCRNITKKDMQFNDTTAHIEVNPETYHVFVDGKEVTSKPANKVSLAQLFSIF
T1 sequence (P14916 whole entry, further chain): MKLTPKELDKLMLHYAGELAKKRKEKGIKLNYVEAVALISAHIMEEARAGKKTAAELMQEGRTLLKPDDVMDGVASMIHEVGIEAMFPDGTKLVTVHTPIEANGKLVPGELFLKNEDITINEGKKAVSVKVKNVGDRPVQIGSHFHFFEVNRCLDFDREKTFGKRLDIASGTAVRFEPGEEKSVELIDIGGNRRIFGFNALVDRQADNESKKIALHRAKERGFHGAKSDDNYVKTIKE
T2 sequence (P14916 whole entry, looked up): as the sequence (P14916 whole entry, further chain) above
T2 sequence (P69996 whole entry, looked up): as the sequence (P69996 whole entry) above

Broadly, the IC50 is the concentration that inhibits the measured activity by half. On to `O=[N+]([O-])c1cccc(CNc2cccc([N+](=O)[O-])c2)c1`, for which the IC50 in assay [1] came to 85 µM.

For `O=[N+]([O-])c1cccc(NCc2ccc(O)c(O)c2)c1`, the IC50 in assay [1] was found to be 2.33 µM; in assay [2], 9.52 µM.

On to `O=[N+]([O-])c1ccc(NCc2ccc(O)cc2)cc1`, for which the IC50 in assay [1] amounted to 8.26 µM; in assay [2] it was 28.1 µM.

As to `O=[N+]([O-])c1ccc(NCc2ccc(O)c(O)c2)cc1`, the Ratio IC50 was determined as 54 in assay [3] and 29 in assay [4]. Also, the values for the IC50 in assay [1] and in assay [2] were 0.62 µM and 1.92 µM, respectively.

Consider `O=[N+]([O-])c1ccc(CNc2ccc([N+](=O)[O-])cc2)cc1`, for which the IC50 in assay [1] worked out at 26.3 µM; in assay [2], 126 µM.

Consider `Clc1ccc(NCc2ccc3c(c2)OCO3)cc1`, for which the concentration for half-maximal inhibition (IC50) in assay [1] is over 500 µM.

`COc1ccc(NCc2cccc([N+](=O)[O-])c2)cc1`: in assay [1], the IC50 was 319 µM.

`O=[N+]([O-])c1ccc(CNc2cccc(Cl)c2)cc1`: the IC50 in assay [1] amounted to 236 µM.

With `CC(=O)NO` [ACETOHYDROXAMIC ACID], the IC50 in assay [1] was 18.4 µM; in assay [2] it was 105 µM.

As to `COc1ccc(CNc2cccc([N+](=O)[O-])c2)cc1OC`, in assay [1], the 50% inhibitory concentration (IC50) was found to be 50.4 µM.

Take `O=[N+]([O-])c1ccc(NCc2ccc(Cl)cc2)cc1`: the IC50 in assay [1] amounted to 19.5 µM; in assay [2] it was 83.8 µM.

On to `O=[N+]([O-])c1cccc(NCc2ccc(Cl)cc2)c1`, for which, in assay [1], the IC50 is 57.5 µM.

Consider `CN(C)c1ccc(CNc2cccc([N+](=O)[O-])c2)cc1`, for which the results for the half-maximal inhibitory concentration (IC50) in assay [1] and in assay [2] were 16.8 µM and 72.4 µM, respectively.

With `COc1ccc(CNc2ccc(Cl)cc2)cc1OC`, the IC50 in assay [1] was over 500 µM.

`O=[N+]([O-])c1ccc(CNc2cccc([N+](=O)[O-])c2)cc1`: in assay [1], the IC50 amounted to 64.9 µM.

As for `COc1ccc(NCc2ccc(Cl)cc2)cc1`, in assay [1], the IC50 is over 500 µM.

As for `CN(C)c1ccc(CNc2ccc(Cl)cc2)cc1`, the IC50 in assay [1] was over 500 µM.

As for `O=[N+]([O-])c1ccccc1CNc1ccc(Cl)cc1`, the IC50 in assay [1] amounted to 239 µM.

Regarding `O=[N+]([O-])c1cccc(CNc2cccc(Cl)c2)c1`, in assay [1], the IC50 stood at 410 µM.

`O=[N+]([O-])c1ccccc1NCc1ccc(O)c(O)c1`: the IC50 in assay [1] is 45.1 µM.

Regarding `COc1ccc(NCc2ccc(N(C)C)cc2)cc1`, in assay [1], the IC50 was over 500 µM.
